Experimental data of several laboratories.
Lines come from different studies, so protocols differ.

Structure (SMILES) | tested on | test | test system | conditions | measurement | result
NS(=O)(=O)c1nnc(NC(=O)C2CCCC3(CCCCC3)C2)s1 (stereo not shown) | – | metabolic stability | mouse, liver microsomes | 1 h | compound remaining | 47.7%
Cc1cn([C@H]2C[C@H](N=[N+]=[N-])[C@@H](CO)O2)c(=O)[nH]c1=O | MT4 | cell growth or viability, MTT | – | 5 days | CC50 | > 7.48 µM
NS(=O)(=O)c1nnc(NC(=O)CCC2CC3CCC2C3)s1 (stereo not shown) | – | metabolic stability | mouse, liver microsomes | 1 h | compound remaining | 41%
Cc1cc(C#N)cc(C)c1Oc1nc(Nc2ccc(C#N)cc2)nc(N)c1Br | MT4 | cell growth or viability, MTT | – | 5 days | CC50 | > 4.59 µM
N#Cc1ccc(C[C@H](Nc2c(Nc3ccc(F)cc3)c(=O)c2=O)C(=O)N2CCc3ccccc32)cc1 | – | metabolic stability | rat, liver microsomes | 10 µM, 30 min, pH 7.4 | compound remaining | 35%
Cc1cc(/C=C/C#N)cc(C)c1Nc1ccnc(Nc2ccc(C#N)cc2)n1 | MT4 | cell growth or viability, MTT | – | 5 days | CC50 | > 5.46 µM
N#Cc1ccc(C[C@H](NC(=O)c2cc3ccc(F)cc3[nH]2)C(=O)N2CCc3ccccc32)cc1 | – | metabolic stability | rat, liver microsomes | 10 µM, 30 min, pH 7.4 | compound remaining | 90%
COc1cc(-c2cc(C(C)=O)n3ccccc23)c(OC)cc1Cn1ccnc1 | – | metabolic stability | rat, liver microsomes | 1 µM, 1 h, pH 7.4 | compound remaining | 62%
N#Cc1ccc(C[C@H](Nc2ncc(-c3ccc(F)cc3)o2)C(=O)N2CCc3ccccc32)cc1 | – | metabolic stability | rat, liver microsomes | 10 µM, 30 min, pH 7.4 | compound remaining | 40%
N#C[C@@]1(c2ccc3c(N)ncnn23)O[C@H](CO)[C@@H](O)[C@H]1O | – | – | dog, plasma | 1 µM | fraction unbound | 0.881
